Screens from PubChem BioAssay.
Rows were chosen to be rich in hits. Some 4.6% of all compounds tested hit in one or more screens of this group.
GPR7 antag – blocks human GPR7 receptor signaling | inhibition, % at 4.4 µM | GPR7-expressing cells, fluorescence antagonist assay | 290,000 compounds, 1.1% hits; in the data active = inhibition above about 16%, passing the limit was not always enough;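 note: cells stimulated with the agonist NPW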
Target sequence (P48145 whole entry, looked up): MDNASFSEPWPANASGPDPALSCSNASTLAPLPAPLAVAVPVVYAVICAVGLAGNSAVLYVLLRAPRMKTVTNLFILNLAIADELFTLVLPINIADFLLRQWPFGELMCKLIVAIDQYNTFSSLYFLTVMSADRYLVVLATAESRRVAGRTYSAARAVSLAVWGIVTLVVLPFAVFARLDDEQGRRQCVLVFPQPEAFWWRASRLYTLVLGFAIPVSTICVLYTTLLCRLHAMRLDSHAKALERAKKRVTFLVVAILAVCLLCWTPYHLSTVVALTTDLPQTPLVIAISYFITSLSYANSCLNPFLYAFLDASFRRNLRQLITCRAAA
TAAR1 antag – human TAAR1 antagonism. Q96RJ0. CHO RD-HGA16 TAAR1, Fluo-8 calcium fluorescence, antagonist. inhibition, % at 3 µM. 360,000 compounds, 1.5% hits;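 active = inhibition above a per-plate cutoff, the mean inhibition of test compounds on that plate plus 3 SD, cut at about 49% in these data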
Target sequence (Q96RJ0 whole entry, looked up): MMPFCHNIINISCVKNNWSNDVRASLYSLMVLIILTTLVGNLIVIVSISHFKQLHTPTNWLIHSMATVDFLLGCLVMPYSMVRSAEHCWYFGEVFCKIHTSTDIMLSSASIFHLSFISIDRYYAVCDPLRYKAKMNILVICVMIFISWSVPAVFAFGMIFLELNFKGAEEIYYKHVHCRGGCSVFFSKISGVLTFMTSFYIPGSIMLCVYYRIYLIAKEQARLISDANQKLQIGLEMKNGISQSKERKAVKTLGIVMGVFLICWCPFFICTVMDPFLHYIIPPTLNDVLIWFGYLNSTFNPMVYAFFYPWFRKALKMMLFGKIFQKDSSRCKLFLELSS
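Material: CHO RD-HGA16 cells bearing hTAAR1; compound dosing: one-point dosing, 3 µM nominal final; schedule: dye loading 75 min at 37 °C, then 30 min room temperature; measured by: calcium fluorescence with Fluo-8; control set: vehicle and agonist controls; replication: n of 1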
OX1R antag-1 – blocks the human orexin 1 receptor; 330,000 compounds, 0.43% hits; CHO/OX1R cells, Fluo-8 calcium fluorescence, orexin A; O43613; inhibition, % at 5 µM;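 active = inhibition above its plate's threshold, mean inhibition of all tested compounds on the plate plus 3 SD, cut at about 37% in these data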
TAAR1 agonist – agonists of human TAAR1; CHO RD-HGA16 TAAR1, Fluo-8 calcium fluorescence; vehicle wells 0%, saturating PEA agonist 100%; activation, % at 3 µM; 360,000 compounds, 0.99% hits;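 active = activation above the mean activation of all test compounds in the run plus 3 SD, cut at about 38% in these data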
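System: CHO-derived RD-HGA16 cells with stable Gα16 and human TAAR1 / Times: 17-24 h plating, Fluo-8 75 min 37 °C, 30 min RT / Technique: calcium-sensitive Fluo-8 signal, excitation 470-495, emission 515-575 nm / Measure: % activation relative to PEA EC100 response / Benchmarks: DMSO and PEA EC100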
OX1R antag-2 – OX1R (human) antagonism; O43613; inhibition, % at 6.6 µM; OX1R-expressing cells, FRET antagonist read-out; 330,000 compounds, 1.8% hits; in the data active = inhibition mostly above about 38%, no sharp cut-off; inactive = mostly below about 40%
CHO parental Ca – signal in parental CHO cells, OX1R antagonist counter-screen | AID 463079 | inhibition, % at 5.6 µM | parental CHO-K1, ATP-induced calcium, Fluo-8 fluorescence | 330,000 compounds, 0.63% hits;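 active = inhibition above that plate's mean sample inhibition plus 3 SD, cut at about 26% in these data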
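Test system: parental CHO cells; detection: calcium-sensitive Fluo-8 fluorescence; evaluation: percent inhibition of calcium signal; also added: ATP as calcium-mobilizing challenge; repeats: one well per compound; control set: ATP-challenged DMSO wells low, unchallenged DMSO wells high; compound: single nominal dose of 5.6 µM per compound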
Each line names hits and unclear results; the compound was inactive in the other large screens.

COc1ccc(N/C(N)=N/c2nc(C)cc(C)n2)cc1	TAAR1 antag 55 (no result: GPR7 antag, OX1R antag-1, OX1R antag-2, CHO parental Ca)
c1csc(-c2cn3ccc4ccccc4c3n2)c1	OX1R antag-2 74
COc1ccc(NC(=O)c2cccc3c(-c4cnn(C)c4)coc23)cc1	none (no result: GPR7 antag, OX1R antag-1, OX1R antag-2, CHO parental Ca)
Cc1nc(N2CCN(c3ccccn3)CC2)c2c(C)c(C(=O)N3CCN(c4ccc(F)cc4)CC3)sc2n1	none
Cc1ccc(NC(=O)Cn2c(=O)oc3cc(S(=O)(=O)N4CCC(C)CC4)ccc32)cc1C	CHO parental Ca 32
CC(C)Cn1c(-c2ccc(Br)cc2)c[nH]c1=S	none
Cc1ccc(C)c2[nH]c(=O)c(C(c3nnnn3Cc3ccccc3)N3CCc4ccccc4C3)cc12 (configuration not stated)	TAAR1 agonist 48.8
C#CCNC(=O)C[C@H]1C[C@@]2(C(=O)OC)C(=C[C@H](C(C)(C)C)O[C@@H]2C)N(CCCCCCCC)C1=O	none (no result: GPR7 antag, OX1R antag-1, OX1R antag-2, CHO parental Ca)
COc1cccc(N=Nc2c(=O)[nH]n3c(C)cc(C)nc23)c1	OX1R antag-2 64
Cc1ccc(CN2CCN(CC(=O)N=Nc3c(O)[nH]c4ccccc34)CC2)cc1	OX1R antag-2 65.6
O=C(N/N=C/c1sc(N2CCOCC2)nc1-c1ccccc1)c1ccc(O)cc1	none
CN(Cc1ccc(F)cc1)Cc1nc(CCc2ccccc2)no1	none
COc1ccc(CCNc2ncnc3c2oc2ccccc23)cc1OC	GPR7 antag 37, TAAR1 antag 61, OX1R antag-1 60, OX1R antag-2 78, CHO parental Ca 79
O=C1CCc2cc(NS(=O)(=O)c3ccccc3)cc3c2N1CCC3	none (no result: GPR7 antag)
COc1cc(/C=C2\S/C(=N/S(=O)(=O)c3ccc(C)cc3)NC2=O)c([N+](=O)[O-])cc1OC	OX1R antag-2 39.2
CC(O)CNc1ccc(-c2nn(C)c(=O)c3ccccc23)cc1[N+](=O)[O-] (configuration not stated)	none
Cc1nc(Cl)c(C(=O)Nc2cccc(F)c2)c(C)c1Cl	none
CCCCCc1c(-c2ccccc2OC)ncn1CCc1ccccc1OC	TAAR1 antag 51 (no result: GPR7 antag, OX1R antag-1, OX1R antag-2, CHO parental Ca)
Cn1c(=O)c2c(nc(Sc3ccccc3N)n2C)n(C)c1=O	none
CCOC(=O)C1(Cc2ccccc2)CCN(Cc2cn(CC(=O)OC)c3ccccc23)CC1	GPR7 antag 32
CN(C(=O)COC(=O)CSc1ccc([N+](=O)[O-])cc1)c1ccccc1	TAAR1 antag 51 (no result: GPR7 antag)
CN(Cc1c(C(=O)N/N=C/c2cccc(F)c2)nnn1-c1nonc1N)C1CCCCC1	none
CC(C(=O)NCC1CCCCC1)N1CCN(S(=O)(=O)/C=C/c2ccccc2)CC1 (configuration not stated)	none
O=C(NCCC1CCCCN1S(=O)(=O)c1cccs1)C(=O)Nc1ccccc1F (configuration not stated)	none (no result: GPR7 antag)
O=C(Nc1cccc2ncccc12)c1ccc(Br)c([N+](=O)[O-])c1	none
CC(OC(=O)c1ccc2c(c1)S(=O)(=O)c1ccccc1C2=O)C(N)=O (configuration not stated)	OX1R antag-2 71
COc1ccnc(Oc2ccccc2)c1C(=O)N/C=N/OCc1ccccc1F	TAAR1 antag 49
CC(C)C(NS(=O)(=O)c1cccc2nsnc12)C(=O)Nc1nccs1 (configuration not stated)	none
CC(=O)c1ccc(OCc2ccc(C(=O)c3ccccc3)cc2)cc1	CHO parental Ca 49
CCN(CC)c1ccc2c(Cl)c(Br)c(=O)oc2c1	GPR7 antag 41.0, OX1R antag-1 89.9, CHO parental Ca 80.8 (no result: TAAR1 antag, TAAR1 agonist)
Cc1cccc(OCCSc2nc3ncnc(N)c3[nH]2)c1	GPR7 antag 16.3
CCN(CC(=O)Nc1ccc(NC(C)=O)cc1)C(=O)/C=C/c1ccccc1	none (no result: GPR7 antag)
Cc1csc(Sc2ccc([N+](=O)[O-])cc2C(=O)OCC(=O)NC2CCCC(C)C2C)n1 (configuration not stated)	none
CCCCc1c(-c2ccccc2OC)ncn1CCc1ccccc1OC	TAAR1 agonist 48 (no result: GPR7 antag, OX1R antag-1, OX1R antag-2, CHO parental Ca)
O=c1c2ccccc2sn1-c1ccccc1F	none (no result: GPR7 antag, OX1R antag-1, OX1R antag-2, CHO parental Ca)
COc1ccc(NC(=O)Nc2nc(C(N)Cc3ccc(C(F)(F)F)cc3)cs2)cc1 (configuration not stated)	TAAR1 antag 50, TAAR1 agonist 40 (no result: GPR7 antag, OX1R antag-1, OX1R antag-2, CHO parental Ca)
Cc1ccc(Nc2nc3nonc3[nH]c2=O)cc1Cl	none
O=C(COC(=O)c1ccccc1C(=O)OCC(=O)NCCc1c[nH]c2ccccc12)NCCc1c[nH]c2ccccc12	TAAR1 antag 76.1, OX1R antag-1 57.9, OX1R antag-2 68.1 (no result: GPR7 antag)
Cc1ccc(CC(=O)NCCCn2ccnc2)cc1	none
CCCc1nnc2n1N=C(c1ccc([N+](=O)[O-])cc1)CS2	OX1R antag-2 45.3
CCCCCCc1cc2cc(-c3nnc(-c4ccccc4OC)o3)c(=O)oc2cc1O	none
CC(C)(CC(=O)N1CCN(c2ccc(Cl)cc2)CC1)CC1=NS(=O)(=O)c2ccccc2N1	TAAR1 antag 63.6, CHO parental Ca 74.9
C/C=C/C(=O)N1c2ccc(C)cc2C(C)=CC1(C)C	none
CNC(=O)c1ccc(N(Cc2ccccc2)S(C)(=O)=O)cc1	none
CCCCCc1c(-c2ccc(F)cc2)ncn1CCc1ccccc1OC	none (no result: GPR7 antag, OX1R antag-1, OX1R antag-2, CHO parental Ca)
Cc1ccc(Nc2ncccc2C(=O)NCc2cccs2)c(C)c1	none
CC(=O)Oc1c(C)c(=O)n(C)c2ccccc12	none
C=C1CC(Cn2cc(Br)c(=O)[nH]c2=O)(c2ccc(-c3ccccc3)cc2)OC1=O (configuration not stated)	TAAR1 antag 67.8 (no result: GPR7 antag, OX1R antag-1, OX1R antag-2, CHO parental Ca)
NNc1nc(-c2ccccc2)nc2sc3c(c12)CCCC3	none
O=C(N/N=C\c1cc([N+](=O)[O-])ccc1N1CCCC1)c1ccccn1	none
COc1ccc(CCNC(=O)CCOc2ccc(C)cc2)cc1OC	none
C[C@@H]1CN([C@@H](C)CO)C(=O)c2cc(Br)cnc2O[C@@H]1CN(C)C(=O)Nc1ccc(F)cc1	none (no result: GPR7 antag, OX1R antag-1, OX1R antag-2, CHO parental Ca)
Cc1c(NS(=O)(=O)c2cccc3nsnc23)c(=O)n(-c2ccccc2)n1C	OX1R antag-2 76.7
CCc1ccc(C(=O)c2oc3nc(C)cc(C)c3c2N)cc1	none
CCOc1ccc(/C=N/NC(=O)c2ccc(F)cc2)cc1CN1CC2CC(C1)c1cccc(=O)n1C2 (configuration not stated)	none (no result: GPR7 antag)
O=C(Nc1ccccc1)c1cc2ccc3ccccc3c2s1	OX1R antag-2 51
CCOCCCNC(=O)C1CCC(CNS(=O)(=O)c2cccc3nsnc23)CC1 (configuration not stated)	OX1R antag-2 53
O=C(COC(=O)c1ccc[nH]c1=O)NCCc1ccc(Cl)cc1Cl	none
C/C(=N\NC(=O)CSc1nc(C)cc(C)n1)c1ccc([N+](=O)[O-])cc1	none
O=C(NCC1CCCN1S(=O)(=O)c1cccs1)c1cccc(Cl)c1 (configuration not stated)	OX1R antag-2 53 (no result: GPR7 antag)
